{"source": "ChEMBL document CHEMBL3272345", "about": "“Specificity in enzyme inhibition. 3. Synthesis of 5-substituted 2,2-dimethyl-4-imidazolidinones as inhibitors of tyrosine decarboxylase and histidine decarboxylase” (1976)", "key": {"[1]": {"target": "T1, Decarboxylase (Enterococcus faecalis) (UniProt Q8KXD2)", "T1 sequence (whole entry)": "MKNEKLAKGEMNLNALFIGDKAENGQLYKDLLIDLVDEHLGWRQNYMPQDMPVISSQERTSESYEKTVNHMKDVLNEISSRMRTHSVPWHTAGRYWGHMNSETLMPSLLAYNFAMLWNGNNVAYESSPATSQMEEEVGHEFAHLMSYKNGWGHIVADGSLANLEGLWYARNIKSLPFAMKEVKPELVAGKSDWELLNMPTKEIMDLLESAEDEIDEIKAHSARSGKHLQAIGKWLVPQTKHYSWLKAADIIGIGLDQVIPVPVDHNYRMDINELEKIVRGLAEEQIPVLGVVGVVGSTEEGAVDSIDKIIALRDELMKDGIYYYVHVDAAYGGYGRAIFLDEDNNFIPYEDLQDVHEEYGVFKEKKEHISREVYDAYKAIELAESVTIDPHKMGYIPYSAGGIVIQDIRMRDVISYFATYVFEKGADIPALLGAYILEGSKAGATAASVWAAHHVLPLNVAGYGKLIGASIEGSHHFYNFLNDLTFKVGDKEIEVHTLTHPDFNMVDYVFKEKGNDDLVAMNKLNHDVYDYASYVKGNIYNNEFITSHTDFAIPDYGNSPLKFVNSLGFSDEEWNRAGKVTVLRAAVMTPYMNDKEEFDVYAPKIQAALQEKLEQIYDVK", "experiment": "Inhibition of Streptococcus faecalis tyrosine decarboxylase assessed as 14CO2 production using 10 mM L-phenylalanine-1-14C as substrate at 5 mM after 20 mins by scintillation counting analysis", "how_it_was_run": "(§1)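 Crude S. faecalis tyrosine decarboxylase acetone powder (0.5 mg) used as the phenylalanine decarboxylase. Buffer was citrate–phosphate/0.2 M NaPO₄ pH 5.5 with 0.5 mM pyridoxal 5-phosphate, and the substrate was L-phenylalanine-1-¹⁴C (10⁻² μCi/μmol). Inhibitor at 5 mM. Incubated at 37° with shaking, stopped by TCA. ¹⁴CO₂ absorbed 30 min into hyamine and counted by scintillation. Percent inhibition versus controls, average of triplicates.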"}, "[2]": {"target": "T1, Decarboxylase (Enterococcus faecalis)", "experiment": "Inhibition of Streptococcus faecalis tyrosine decarboxylase assessed as 14CO2 production using 5 mM L-phenylalanine-1-14C as substrate at 5 mM after 30 mins by scintillation counting analysis", "how_it_was_run": "as §1"}, "[3]": {"target": "T1, Decarboxylase (Enterococcus faecalis)", "experiment": "Inhibition of Streptococcus faecalis tyrosine decarboxylase assessed as 14CO2 production using 0.8 mM L-tyrosine-1-14C as substrate at 5 mM after 20 mins by scintillation counting analysis", "how_it_was_run": "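Crude acetone-powder enzyme from S. faecalis, 8 × 10⁻³ mg per 0.5 ml, in 0.075 M citrate–0.15 M phosphate pH 5.5 with 0.5 mM pyridoxal 5-phosphate. Substrate L-tyrosine-1-¹⁴C (2.85 × 10⁻¹ μCi/μmol). Inhibitor tested at 5 mM, 37° for 20 min, stopped with TCA. ¹⁴CO₂ trapped in hyamine hydroxide for 20 min and counted by scintillation. Percent inhibition versus no-inhibitor controls, mean of triplicate runs.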"}, "Ileum": {"test_system": "Ileum", "experiment": "Inhibition of histamine-induced response in guinea pig ileum at 1 mM", "format": "functional", "conditions": "Cavia porcellus"}, "[4]": {"target": "T2, Histidine decarboxylase (Rattus norvegicus) (UniProt P16453)", "T2 sequence (whole entry)": "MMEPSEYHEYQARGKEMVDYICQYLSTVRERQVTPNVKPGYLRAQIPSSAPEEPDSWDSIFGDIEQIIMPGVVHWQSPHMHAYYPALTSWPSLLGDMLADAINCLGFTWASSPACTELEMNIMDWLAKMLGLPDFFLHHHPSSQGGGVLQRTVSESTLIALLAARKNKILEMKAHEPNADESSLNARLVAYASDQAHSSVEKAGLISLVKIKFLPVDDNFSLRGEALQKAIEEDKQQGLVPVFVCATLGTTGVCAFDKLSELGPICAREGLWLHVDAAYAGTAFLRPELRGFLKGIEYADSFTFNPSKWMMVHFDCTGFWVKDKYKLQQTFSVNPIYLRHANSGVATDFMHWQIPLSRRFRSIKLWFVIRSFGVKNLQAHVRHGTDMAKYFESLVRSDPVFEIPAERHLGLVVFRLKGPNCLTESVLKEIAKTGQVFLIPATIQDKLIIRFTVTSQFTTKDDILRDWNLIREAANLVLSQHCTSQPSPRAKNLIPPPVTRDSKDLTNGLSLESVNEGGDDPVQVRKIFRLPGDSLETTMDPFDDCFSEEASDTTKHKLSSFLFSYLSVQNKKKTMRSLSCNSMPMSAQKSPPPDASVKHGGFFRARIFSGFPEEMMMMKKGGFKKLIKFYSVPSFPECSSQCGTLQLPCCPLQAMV", "experiment": "Inhibition of fetal rat histidine decarboxylase at 1 mM"}}, "note": "The source made the active and inactive calls. No cut-off for these calls is given here.", "data": [{"molecule": "CC1(C)NC(=O)[C@H](Cc2c[nH]c3ccccc23)N1", "values": [{"measurement": "inhibition", "setting": "[1]", "result": 33, "unit": "%"}, {"measurement": "inhibition", "setting": "[2]", "result": 42, "unit": "%"}]}, {"molecule": "CC1(C)NC(=O)C(Cc2ccccc2)N1", "note": "(racemic)", "values": [{"measurement": "inhibition", "setting": "[1]", "result": 13, "unit": "%"}, {"measurement": "inhibition", "setting": "[2]", "result": 17, "unit": "%"}, {"measurement": "inhibition", "setting": "[3]", "result": 10, "unit": "%"}]}, {"molecule": "CC1(C)NC(=O)[C@H](Cc2ccc(O)cc2)N1", "values": [{"measurement": "inhibition", "setting": "[1]", "result": 31, "unit": "%"}, {"measurement": "inhibition", "setting": "[2]", "result": 39, "unit": "%"}, {"measurement": "inhibition", "setting": "[3]", "result": 38, "unit": "%"}]}, {"molecule": "CC1(C)NC(=O)[C@H](Cc2cnc[nH]2)N1", "values": [{"measurement": "inhibition", "setting": "[1]", "result": 24, "unit": "%"}, {"measurement": "inhibition", "setting": "[2]", "result": 27, "unit": "%"}, {"measurement": "inhibition at 1000 µM", "setting": "Ileum", "result": 57, "unit": "%"}, {"measurement": "inhibition", "setting": "[4]", "result": "inactive"}]}, {"molecule": "CC1(C)NC(=O)C(c2ccccc2)N1", "note": "(racemic)", "values": [{"measurement": "inhibition", "setting": "[1]", "result": 7, "unit": "%"}, {"measurement": "inhibition", "setting": "[2]", "result": 9, "unit": "%"}]}]}
